Measurements published in ChEMBL document CHEMBL4265978, “In search of constrained FTY720 and phytosphingosine analogs as dual acting anticancer agents targeting metabolic and epigenetic pathways” (Eur J Med Chem, 2018).
Active and inactive are the calls of the source. No cut-off for these calls is given here.

Key:
FL5.12 [1] = experiment: Cytotoxicity against mouse FL5.12 cells after 48 hrs by DAPI or propidium iodide staining-based flow cytometric analysis; assay type: functional, cell-based; details: FL5.12, 48 h
How it was run: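 FL5.12 (murine hematopoietic, IL-3-dependent) cells treated at 25,000/mL; viability read at 48 h by DAPI or propidium iodide dye exclusion on flow cytometry. IC50 fitted, reported with 95% confidence interval.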

FL5.12 [2] = experiment: Downregulation of CD98 expression in mouse FL5.12 cells at 2.5 uM after 3 hrs by DAPI staining-based FACS analysis relative to control; assay type: functional
How it was run: (§1)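 FL5.12 cells plated at 225-250,000/mL and treated 3 h. 150-200,000 cells stained in triplicate on ice for 30 min with PE-anti-mouse CD98, with PE rat IgG2a κ as isotype control. Read by flow cytometry, gated on viable cells (DAPI exclusion or scatter). Loss given as mean of at least 2 biological replicates.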

FL5.12 [3] = experiment: Downregulation of CD98 expression in mouse FL5.12 cells at 10 uM after 3 hrs by DAPI staining-based FACS analysis relative to control; assay type: functional; how it was run: as §1
FL5.12 [4] = experiment: Cytotoxicity against mouse FL5.12 cells assessed as vacuole formation at 10 uM after 3 hrs by […]; assay type: functional, cell-based
How it was run: (§2)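 FL5.12 cells treated at 200,000/mL for 3 h, then imaged at 100× by brightfield/DIC. At least 5 images per condition, at least 2 biological replicates. Two researchers scored each replicate independently: 0 no vacuoles, + some cells, ++ most cells with at least 1 vacuole, +++ all cells heavily vacuolated.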

FL5.12 [5] = experiment: Cytotoxicity against mouse FL5.12 cells assessed as vacuole formation at 2.5 uM after 3 hrs by […]; assay type: functional, cell-based; how it was run: as §2
FL5.12 [6] = experiment: Downregulation of CD98 expression in mouse FL5.12 cells at 40 uM after 3 hrs by DAPI staining-based FACS analysis relative to control; assay type: functional; how it was run: as §1
FL5.12 [7] = experiment: Cytotoxicity against mouse FL5.12 cells assessed as vacuole formation at 40 uM after 3 hrs by […]; assay type: functional, cell-based; how it was run: as §2
[8] = molecular target: Histone deacetylase (Homo sapiens) (UniProt Q13547+O15379+Q9UBN7+Q92769+Q9UQL6+Q8WUI4+Q9BY41+Q96DB2+P56524+Q9UKV0+Q969S8); experiment: Inhibition of HDAC in human HeLa cell extract at 10 to 20 uM after 15 to 30 mins by COLOR DE LYS-based colorimetric method; assay type: protein assay
How it was run: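 Recombinant HDAC1 or HeLa extract incubated with acetylated lysine substrate at 37°C for 15-30 min. Developer then added: 10-15 min at 37°C with absorbance at 405 nm (colorimetric kit), or 15 min at RT with fluorescence at ex 355/em 460 nm, corrected using ± trichostatin A.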

Compound	IC50 (FL5.12 [1])	Activity (FL5.12 [2])	Activity (FL5.12 [3])	Activity (FL5.12 [4])	Activity (FL5.12 [5])	Activity (FL5.12 [6])	Activity (FL5.12 [7])	inhibition [8]
CCCCCCCCc1ccc(C(=O)C[C@@H]2CCCN2)cc1.Cl	2.5 µM	28%	57%	Active	Active	–	–	–
CCCCCCCCc1ccc(C(=O)[C@H]2C[C@H](CO)CN2)cc1.Cl	19.6 µM	0%	19%	inactive	inactive	61%	Active	–
CCCCCCCCc1ccc(C(=O)C[C@@H]2C[C@@H](O)CN2)cc1.Cl	2.1 µM	22%	46%	Active	Active	–	–	–
CCCCCCCCc1ccc([C@@H]2CC[C@H]3C[C@H](CO)CN32)cc1.Cl	12.2 µM	0%	32%	inactive	inactive	68%	Active	–
CCCCCCCCc1ccc(C(=O)[C@@H]2CCCN2)cc1.Cl	> 40 µM	-21%	-4%	inactive	inactive	33%	Active	–
CCCCCCCCc1ccc(CC(O)[C@@H]2C[C@@H](O)CN2)cc1.Cl (some centres undefined)	3 µM	19%	62%	Active	Active	–	–	inactive
O=C(CCCCCCC(=O)Nc1ccccc1)NO	–	–	–	Active	–	–	–	–
CCCCCCCCc1ccc(CC(=O)[C@H]2C[C@H](OP(=O)(O)O)CN2)cc1.Cl	25.3 µM	–	5%	inactive	–	8%	inactive	inactive
Cc1nc(/C=C/CCCCCc2ccc([C@H]3CCN[C@@H]3CO)cc2)co1.Cl	10.2 µM	5%	18%	inactive	–	61%	inactive	–
CCCCCCCCc1ccc(CC(O)[C@H]2C[C@H](O)CN2)cc1.Cl (some centres undefined)	1.8 µM	9%	62%	Active	inactive	–	–	inactive
CCCCCCCCc1ccc(C(=O)CC[C@H]2C[C@H](CO)CN2)cc1.Cl	4 µM	8%	46%	Active	inactive	–	–	–
CCCCCCCCc1ccc([C@H]2CCN[C@@H]2CO)cc1	2.1 µM	41%	66%	Active	Active	–	–	–
CCCCCCCCc1ccc(CC(=O)[C@@H]2C[C@@H](OP(=O)(O)O)CN2)cc1.Cl	25 µM	–	3%	inactive	–	0%	inactive	inactive
CCCCCCCCc1ccc(C(C[C@@H]2CCCN2)OC)cc1.Cl (some centres undefined)	3 µM	16%	58%	Active	inactive	–	–	–
Cc1nc(CCCCCCCc2ccc([C@H]3CCN[C@@H]3CO)cc2)co1.Cl	8.4 µM	5%	33%	inactive	–	61%	inactive	–
CCCCCCCCc1ccc(CCC(N)(CO)CO)cc1 [FINGOLIMOD]	2.1 µM	30%	63%	Active	Active	–	–	–
CCCCCCCCc1ccc(C(=O)[C@H]2C[C@H](O)CN2)cc1.Cl	15.3 µM	12%	51%	Active	inactive	41%	Active	–
CCCCCCCCc1ccc(C(=O)[C@H]2C[C@H](OP(=O)(O)O)CN2)cc1.Cl	12.8 µM	–	-9%	inactive	inactive	0%	inactive	–
CCCCCCCCc1ccc(CC[C@@H]2CCCN2)cc1.Cl	2.8 µM	41%	63%	Active	Active	–	–	–
CC(=O)CCCCCCc1ccc([C@H]2CCN[C@@H]2CO)cc1.Cl	15.1 µM	-15%	-8%	inactive	–	23%	inactive	–
CCCCCCCCc1ccc(CC(=O)[C@H]2C[C@H](O)CN2)cc1.Cl	17.1 µM	11%	16%	inactive	inactive	54%	Active	–
CCCCCCCCc1ccc(C(=O)[C@@H]2C[C@@H](O)CN2)cc1.Cl	28.1 µM	2%	9%	–	inactive	48%	Active	–
CCCCCCCCc1ccc(CC(=O)[C@@H]2C[C@@H](O)CN2)cc1.Cl	18.6 µM	13%	23%	inactive	inactive	59%	Active	–
CCCCCCCCc1ccc(C(=O)CC[C@@H]2C[C@@H](O)CN2)cc1.Cl	2.1 µM	15%	52%	Active	Active	–	–	–
CCCCCCCCc1ccc(C[C@@H]2C[C@@H](O)CN2)cc1	2.2 µM	40%	63%	Active	Active	–	–	–
Cl.OC[C@H]1NCC[C@@H]1c1ccc(CCCOCc2ccccc2)cc1	10.9 µM	11%	14%	inactive	–	51%	inactive	–
CCCCCCCCc1ccc(C(=O)[C@@H]2C[C@@H](OP(=O)(O)O)CN2)cc1.Cl	12.9 µM	–	3%	inactive	inactive	-8%	inactive	–
